Compounds with a hit are over-represented: about 1.6% of the library has one in this group of screens.
NR2E3 ag-1 – activates human NR2E3 receptor; Q9Y5X4; CHO-S Gal4-NCOR/VP16-NR2E3 two-hybrid, luciferase; inhibition of corepressor binding, % at 3.98 µM; hit rate 0.35% among 360,000;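 active = inhibition above the mean of all tested compounds plus 3 SD, cut at about 70% in these data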;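 also: 0% = DMSO with NR2E3 transfected cells and 100% = cells lacking NR2E3 construct; higher means lower luciferase signal from less NR2E3 corepressor binding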
PKA-R1A act – PKA-R1A complex activation | PKA-R1A dissociation, Cy5-IP20 fluorescence polarization; scaled: DMSO 0%, 113 µM cGMP 100% | activation, % at 11.4 µM | hit rate 0.083% among 340,000 | P00514+P68181;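 active = percent activation above the mean of all tested compounds plus 3 SD, cut at about 19% in these data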;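 also: higher means more PKAc released from R1A so a rise in polarization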
Rev-erbA mod – Rev-erb alpha (human) modulation; activity, % at 10 µM; AID 1259318; P20393; Rev-erbα–FITC-DNA binding, fluorescence polarization, 90 min; hit rate 0.79% among 370,000;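 active = activity above about 14%, limit read from the data; passing the limit was not always enough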;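 also: 0% = DMSO wells with 35 nM protein and 100% = DMSO wells with 750 nM protein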
PKA-R2B act – PKA-R2B complex activation | PKA-R2B holoenzyme dissociation, Cy5-IP20 fluorescence polarization; R2B truncated from residue 108, S112A mutant; 0% DMSO only, 100% 113 µM cGMP | activation, % at 11.4 µM | hit rate 0.079% among 340,000 | P22694+P31323;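 active = activation above a cutoff set at the mean over all compounds plus 3 SD, cut at about 18% in these data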;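 also: higher means more holoenzyme dissociation and a rise in polarization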
NR2E3 ag-2 – activates human photoreceptor nuclear receptor NR2E3. hit rate 0.12% among 320,000. GST-NR2E3/biotin-RetCOR TR-FRET, 1536-well. inhibition of corepressor binding, % at 4.78 µM;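 active = percent inhibition above the cutoff of mean plus 3 SD of all tested compounds, set per screening campaign, cut at about 20% in these data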;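 also: 0% = DMSO wells and 100% = biotin wells as full block of FRET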
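Material: NR2E3–RetCOR corepressor complex / Incubation: Compound–protein incubation for 5 h at 4 °C / Dosing: compound at 4.8 µM, single dose / Detection: time-resolved FRET / Benchmarks: high control biotin, low control 0.6% DMSO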
PG9 binder – binds the HIV-1 gp120 antibody PG9; TR-FRET gp120-PG9 antibody binding; inhibition, % at 6.7 µM; hit rate 0.43% among 360,000; AID 624416; in the data active = inhibition above about 8.5%
Rev-erbA confirm – confirmation of modulators of human Rev-erb alpha DNA binding; hit rate 61% among 3,000; shares compounds with Rev-erbA mod; Rev-erb alpha FITC-DNA binding, fluorescence polarization, 90 min; activation, % at 25 µM;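 active = activation at or above a set limit, or at least 3 SD above the negative control mean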;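 also: 0% = 35 nM protein with DMSO and 100% = 750 nM protein high control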
RORg DNA counter – affects RORgamma DNA binding in a Rev-erb alpha counter-screen; shares compounds with Rev-erbA mod; purified RORgamma protein-FITC-DNA binding, fluorescence polarization; AID 1259320; hit rate 8% among 910; IC50, µM;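 active = Compounds whose fitted half-maximal concentration for disrupting protein-DNA binding is below 10 micromolar; the record names Rev-erb in its text, so the target is in doubt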
* marks the source's active call; other numbers are inactive results; i = inactive; / = not tested or not shown.

SMILES | NR2E3 ag-1 | PKA-R1A act | Rev-erbA mod | PKA-R2B act | NR2E3 ag-2 | PG9 binder | Rev-erbA confirm | others
O=C(CCS(=O)(=O)c1ccccc1)Nc1cc(Cl)ccc1F | / | / | 1.8 | / | / | / | /
O=C(CSc1ncnc2c1oc1ccccc12)Nc1ccccc1F | -10.6 | -2.9 | 606.2* | 0.6 | 4.0 | 0.6 | 615.7* | RORg DNA counter=>40
O=[N+]([O-])c1cc2ccccc2c(O)c1O | -11.3 | 0.3 | -0.9 | 1.4 | / | -1.6 | /
COC(=O)c1cc2c(c3c4cc(OC)ccc4n(S(=O)(=O)c4cccc(C)c4)c13)C(=O)N(Cc1ccc(C(F)(F)F)cc1)C2 | / | / | 18.2* | / | / | 1.3 | 8.0
CC(=O)c1sc(NC(=O)CCCOc2ccc(Cl)cc2)nc1C | -18.2 | -2.5 | 15.4* | -18.0 | -53.0 | 6.5 | 11.6
Cc1ccc(CNC(=O)c2cc3c(=O)n(C)c4ccccc4c3n2C)cc1 | -27.6 | 5.4 | 63.1* | 1.0 | 2.5 | -3.6 | 43.2* | RORg DNA counter=>40
CC(=O)Nc1ccc(NC(=O)CSc2nnc(-c3cc4ccccc4o3)n2C)cc1 | 18.7 | 7.0 | 2.8 | 9.2 | 3.9 | -0.6 | /
CCCCCCN1CCS(=O)(=O)N(Cc2ccc(C)cc2)C(C(=O)OC)C1 (configuration not stated) | / | / | 0.9 | / | / | / | /
COc1ccc(N2CCN(CCCNC(=O)Cc3ccc(C(F)(F)F)cc3)CC2)cc1 | / | / | -3.9 | / | / | / | /
Clc1ccc(-n2c(SCc3cccc4ccccc34)nnc2-c2ccco2)cc1 | / | / | 0.2 | / | / | / | /
CCCCOc1cccc(C2C(C(=O)c3ccc(C)o3)=C(O)C(=O)N2c2nnc(C)s2)c1 (configuration not stated) | -40.6 | 6.7 | 18.1* | 5.5 | / | -0.3 | 17.6*
CCCC1CCc2c(sc(NC(=O)c3cccs3)c2C(N)=O)C1 (configuration not stated) | -17.3 | -11.4 | 25.6* | -4.0 | -1.2 | 0.1 | 7.0
Cc1ccc(-n2c(-c3nn(C)cc3Cl)n[nH]c2=S)cc1 | -27.3 | -7.3 | -3.4 | -7.6 | 3.3 | 1.3 | /
O=C(Nc1ccc(NC(=O)c2ccco2)nc1)c1ccco1 | -98.2 | 0.1 | -0.3 | -2.4 | -3.9 | -0.4 | /
CCCCn1c(SC(C)C(=O)NCC2CCCO2)nc2cc(C(=O)OC)ccc2c1=O (configuration not stated) | -27.7 | -8.5 | 39.8* | -0.8 | -1.1 | -0.5 | 31.6* | RORg DNA counter=>40
CCCC(=O)N(c1ccc(OCC)cc1)S(=O)(=O)c1ccc2c3c(cccc13)C(=O)N2C | 20.4 | 4.5 | 43.0* | -10.0 | -4.2 | 0.0 | 16.7
O=C(NCc1ccco1)C1CCCN(S(=O)(=O)c2cccs2)C1 (configuration not stated) | / | / | -0.7 | / | / | / | /
CCn1cc(C2N3CC4(C)CN2CC(C)(C3)C4=O)c2ccccc21 (configuration not stated) | -10.5 | -16.1 | 50.0* | -6.3 | -3.2 | -1.1 | 56.1* | RORg DNA counter=i
O=[N+]([O-])c1ccc(O)c(-c2cc(C(F)(F)F)nc(-c3ccccc3)n2)c1 | 27.8 | 13.6 | 133.2* | 7.6 | -0.8 | -2.4 | 159.3* | RORg DNA counter=7.96*
CCC(C)NC(=O)Cc1c(OC)ccc2cc(Br)ccc12 (configuration not stated) | -26.6 | -2.1 | 22.8* | -1.2 | 1.3 | 8.1 | 40.3* | RORg DNA counter=>40
O=C(c1ccccc1)N1CCC(Oc2cccnc2)CC1 | / | / | 1.2 | / | / | / | /
O=C(c1cccc(F)c1)N1CCCC(c2nc(-c3cccs3)no2)C1 (configuration not stated) | / | / | 9.0 | / | / | / | /
